# Compound activity deposited in PubChem BioAssay by several laboratories.
# Rows were chosen to be rich in hits. Some 1.7% of all compounds tested hit in one or more screens of this group.
# Arrestin-AP2 inh: inhibitors of beta-arrestin/AP2 binding, primary screen, biochemical, GPCR trafficking, flow cytometry | FITC-arrestin peptide / GST-AP2 beads; AP2 beta2 appendage carries R879A mutation | inhibition, % at 10 µM | 340,000 tested, 0.31% active | beta-arrestin 1 C-terminal peptide binding to AP2 beta2-adaptin appendage (human);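 active means inhibition above a set limit, near 3 SD of compounds lacking own fluorescence, cut at about 54% in these data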;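 further: plate controls were DMSO wells for no effect and 5 µM unlabelled arrestin peptide for full effect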
#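 Assay system: GST-AP2 R879A bound to glutathione beads, E. coli-expressed; Medium: PBS with 0.05% Tween 20 and 0.1% BSA; Also added: fluorescein-tagged arrestin peptide at 50 nM final; Timing: 12 min plus 1 h, RT; Measured by: flow cytometry, FL1 (488/535 nm); Evaluation: percent drop in bead-associated FITC signal.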
# Efflux pump inh: inhibitors of Candida efflux pumps in yeast, primary screen, S. cerevisiae, Nile Red, multiplex; S. cerevisiae Candida pump triplex; inhibition, % at 10 µM; 330,000 tested, 0.44% active; AID 485275, 2010;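 active means plate passing quality check with inhibition over a set limit, or well fluorescence over plate mean plus 4 SD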;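 further: Nile Red retained in pooled yeast measured as flow cytometry median fluorescence; 0% = buffer negative control and 100% = Enniatin B positive control; higher means more Nile Red kept so more efflux inhibition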
# Neddyl block: inhibitors of cullin neddylation, primary screen, biochemical, TR-FRET, uHTS, NAE and Ubc12; NEDD8-conjugating enzyme Ubc12 (Homo sapiens) + NEDD8-activating enzyme E1 regulatory …; inhibition, % at 25 µM; 360,000 tested, 0.58% active; AID 651699, 2012; in the data active means inhibition above about 36%
# Pemphigus Ab inh: inhibitors of pemphigus antibody binding to DSG3, primary screen, biochemical, bead-based, flow cytometry, scFv-GFP; Desmoglein-3 (Homo sapiens), P32926; DSG3-coupled beads, scFv-anti-DSG3-GFP binding; active compounds read low; binding (percent of control), % at 10 µM; 310,000 tested, 0.48% active; AID 588358, 2011;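 active means binding more than 3 SD below its plate's average and above zero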;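 further: hits lower antibody fragment binding to DSG3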
# Arr AP2 CP1: inhibitors of arrestin peptide binding to AP2, confirmation, biochemical, cherry pick 1, flow cytometry beads; shares compounds with Arrestin-AP2 inh; GST-AP2 beads, FITC arrestin peptide binding; GST-fused beta2-adaptin appendage, R879A mutant; inhibition, % at 10 µM; 1,300 tested, 2% active;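 active means inhibition above a set limit, roughly 3 SD of non-fluorescent compound noise, cut at about 38% in these data; inactive means inhibition at or below that limit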;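 further: loss of bead fluorescence from 50 nM FITC arrestin peptide bound to appendage; 0% = negative control wells and 100% = excess unlabelled arrestin peptide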
# Target sequence (P63010 whole entry, looked up, the tested form may be a part, one chain of several): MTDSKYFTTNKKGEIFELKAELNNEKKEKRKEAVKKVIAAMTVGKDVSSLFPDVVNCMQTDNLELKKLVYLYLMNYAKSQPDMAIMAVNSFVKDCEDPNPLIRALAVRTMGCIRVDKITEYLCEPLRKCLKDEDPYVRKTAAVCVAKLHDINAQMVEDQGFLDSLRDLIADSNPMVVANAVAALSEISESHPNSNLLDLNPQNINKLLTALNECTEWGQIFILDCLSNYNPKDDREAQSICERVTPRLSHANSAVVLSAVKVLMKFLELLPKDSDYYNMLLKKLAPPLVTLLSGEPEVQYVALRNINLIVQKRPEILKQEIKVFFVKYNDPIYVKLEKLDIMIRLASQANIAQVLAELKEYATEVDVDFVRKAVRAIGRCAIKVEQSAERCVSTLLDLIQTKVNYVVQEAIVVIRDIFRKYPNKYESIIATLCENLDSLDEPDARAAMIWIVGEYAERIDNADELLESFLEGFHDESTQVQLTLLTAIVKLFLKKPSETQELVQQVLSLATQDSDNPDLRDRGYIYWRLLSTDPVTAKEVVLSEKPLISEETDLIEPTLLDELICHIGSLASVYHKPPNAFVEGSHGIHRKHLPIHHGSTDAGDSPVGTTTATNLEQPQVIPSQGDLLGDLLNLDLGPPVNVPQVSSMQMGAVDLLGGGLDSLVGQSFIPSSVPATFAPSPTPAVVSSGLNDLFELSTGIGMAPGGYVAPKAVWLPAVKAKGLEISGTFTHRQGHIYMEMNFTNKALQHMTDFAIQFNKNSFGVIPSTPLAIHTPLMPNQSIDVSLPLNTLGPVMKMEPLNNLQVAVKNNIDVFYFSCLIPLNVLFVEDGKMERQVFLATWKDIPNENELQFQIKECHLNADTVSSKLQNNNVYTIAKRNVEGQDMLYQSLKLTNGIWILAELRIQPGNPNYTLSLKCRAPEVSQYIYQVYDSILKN
# GST-FITC bead: GST-fluorescein capture on glutathione beads, confirmation, artefact control for arrestin-AP2 inhibitor project, biochemical, cherry pick 1, flow cytometry. shares compounds with Arrestin-AP2 inh. GST-fluorescein binding to GSH beads, fluorescence, counter-screen. inhibition, % at 10 µM. 1,300 tested, 2% active. AID 588338, 2011;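 active means inhibition above 50%, about 3 SD of the inhibition seen with non-fluorescent compounds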;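 further: fluorescein maleimide labelled GST captured on 4 micron glutathione beads; higher means more loss of bead fluorescence from quenching or blocked binding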
# Active calls of the source: *; nt = not tested or not shown.
SMILES,Arrestin-AP2 inh,Efflux pump inh,Neddyl block,Pemphigus Ab inh,Arr AP2 CP1,GST-FITC bead
Cc1noc(C)c1CSc1ncnc2sc(C)c(C)c12,104.7*,0.1,-49.8,104.1,-6.5,2.1
COc1ccccc1NC(=O)Nc1nc(CC(=O)N2CCN(c3ccc(F)cc3)CC2)cs1,-14.2,0.0,10.7,105.3,nt,nt
Cc1nc2ccc(NC(=S)NC3CCCCC3)cc2nc1C,54.9*,0.0,nt,97.2,1.1,-6.6
CC1CCN(C(=O)c2cc(S(=O)(=O)N3CCOCC3)ccc2N2CCCC2)CC1,25.9,0.1,11.7,99.7,0.9,-6.9
O=C(NCCN1CCOCC1)C1CCC(=O)N1Cc1ccccc1Cl (centres undefined),12.0,0.0,-0.1,100.4,10.3,-2.2
COc1ccc(OC)c(NC(=O)COC(=O)c2cc3c(s2)CCC3)c1,79.5*,-0.1,12.1,72.7,10.2,3.8
O=C(Nc1ccc(Cc2ccncc2)cc1)c1cccc([N+](=O)[O-])c1,1.9,-0.1,-13.7,89.9,nt,nt
CCOc1ccccc1NC(=O)CSc1nnc(C2CC2)n1CC,0.8,-0.1,-0.3,83.0,nt,nt
CC(C)(O)C#Cc1ccc(C(=O)N2CCCC(CNS(=O)(=O)c3cccs3)C2)o1 (centres undefined),60.7*,-0.2,-9.3,100.6,-9.4,3.2
Cc1ccc(C(=O)N2CCC(C(=O)c3ccc(F)cc3)CC2)cc1,58.1*,nt,-2.6,110.5,-0.3,-5.2
CC(C)CCNC(=O)CCC(=O)NNc1nc2ccccc2c2nc(-c3ccccc3)nn12,62.5*,-0.4,6.2,95.4,-1.6,2.5
CCC1CCCCN1CCCNC(=O)C1CCC(=O)N1Cc1ccc(C)cc1 (centres undefined),-3.8,0.0,2.3,113.9,-4.9,0.5
O=C(C(Cc1ccccc1)n1cccc1)N1CCCCCC1 (centres undefined),21.9,-0.1,5.0,104.0,nt,nt
CN(C)Cc1ccccc1CNC(=O)c1cccc(S(=O)(=O)Nc2ccc3c(c2)OCO3)c1,nt,nt,4.0,96.9,nt,nt
N#CCCCCN1c2cccc3cccc(c23)S1(=O)=O,2.9,0.0,nt,100.5,nt,nt
O=C(Nc1nnc(C2=COCCO2)o1)c1cccc(Br)c1,57.1*,-0.1,-2.9,99.0,-2.9,-4.1
O=C(CCCN1C(=O)/C(=C/c2ccccc2Cl)SC1=S)NNC(=O)c1cccnc1,27.5,0.0,-21.4,102.0,nt,nt
CCC(=O)c1ccc(OCC(=O)OCC(=O)c2cc(C)n(C)c2C)cc1,37.6,0.1,10.7,nt,nt,nt
COc1ccc(-n2nc(N)c(C(N)=O)n2)cc1,54.6*,0.0,nt,96.2,7.7,3.5
CCN(CC(=O)Nc1ccc(NC(C)=O)cc1)C(=O)CCN1C(=O)c2cccc([N+](=O)[O-])c2C1=O,63.9*,0.7,-28.4,98.8,-2.9,-6.0
Cc1ccccc1/C=N/Nc1ccc(Cl)nn1,60.2*,0.0,-1.0,108.4,-13.9,-3.5
CC(C)(C)OC(=O)N1CCCC(C(=O)Nc2cccc(C(=O)N3CCOCC3)c2)C1 (centres undefined),24.6,nt,3.5,103.0,nt,nt
COc1ccc(-c2csc3ncnc(N4CCN(c5ccccc5O)CC4)c23)cc1,55.8*,0.2,-26.2,95.6,-12.0,-3.3
COC(=O)c1ccccc1NC(=O)N1CCN(c2ccccc2F)CC1,2.6,0.0,13.0,91.3,nt,nt
CCOc1ccc(NC(=O)CN(C)C(=O)c2cn(-c3ccccc3)nc2-c2cccs2)cc1OCC,-3.3,1.3,-51.6,101.2,nt,nt
CC(Sc1ccc(Cl)cc1)C(=O)N(C)CC(=O)Nc1ccc(N2CCOCC2)cc1 (centres undefined),56.4*,0.2,-1.3,100.7,5.5,-7.0
Cc1ccc(S(=O)(=O)N(C)CC(=O)O/N=C(\N)c2ccccn2)cc1,97.3*,0.2,2.5,99.0,5.7,-6.7
CN(Cc1cccc(F)c1)C(=O)c1ccc(S(=O)(=O)N2CCOCC2)cc1,62.8*,-0.1,-50.4,94.7,-4.2,-7.1
